System: Mycobacterium tuberculosis variant bovis BCG
Test: Antimicrobial activity against Mycobacterium bovis BCG TMC1011 Pasteur ATCC 35734 after 24 to 48 hrs
Format: functional
Summary of the method: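 Streaked from frozen glycerol stock onto nutrient agar (1.5% agar), 37 °C, 24 h. Single colonies were grown in nutrient broth to OD600 1.0 and diluted to OD600 0.003. Cells were exposed to compound at varying concentrations from DMSO stocks (1% DMSO). Growth was read at 600 nm at 24 and 48 h, with 690 nm background subtracted and normalised to DMSO controls.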

| Compound | MIC99 [µM] |
| --- | --- |
| O=CNCCCC[C@H](NC(=O)[C@@H]1COC(c2ccccc2O)=N1)C(=O)O | > 100 |
| O=CNCCCC[C@@H](NC(=O)[C@H]1COC(c2ccccc2O)=N1)C(=O)O | > 100 |
| O=CNCCCC[C@H](NC(=O)[C@H]1COC(c2ccccc2O)=N1)C(=O)O | > 100 |
| O=CNCCCC[C@@H](NC(=O)[C@@H]1COC(c2ccccc2O)=N1)C(=O)O | > 100 |

From ChEMBL document CHEMBL2062518, “Total synthesis and biological evaluation of transvalencin Z” (J Nat Prod, 2012)
